ChEMBL document CHEMBL3044643, “Chemical composition and antifungal activity of Arnica longifolia, Aster hesperius, and Chrysothamnus nauseosus essential oils” (2007)
Activity calls are given as the source filed them. The rule behind the calls is not given here.

Columns and labels:
[1] = tested on: Colletotrichum gloeosporioides; experiment: Antifungal activity against Colletotrichum gloeosporioides assessed as size of growth inhibitory zone at concentration of 2 mM in volume of 10 ul of acetone measured after 4 days by TLC based direct bioautography assay; assay type: functional
Method in brief: (§1)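 Direct TLC bioautography on silica plates, dose–response from 2 to 12 µL of a 2 mM solution spotted per plate. Benomyl, cyprodinil, azoxystrobin and captan served as standards at 2 µL of 2 mM in ethanol. Inhibitory zone size was measured 4 days after treatment. Experiments were repeated multiple times, and mean zones were compared by ANOVA with Fisher's protected LSD (P 0.05).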

[2] = tested on: Colletotrichum gloeosporioides; experiment: Antifungal activity against Colletotrichum gloeosporioides assessed as size of growth inhibitory zone at concentration of 2 mM in volume of 8 ul of acetone measured after 4 days by TLC based direct bioautography assay; assay type: functional; method in brief: as §1
[3] = tested on: Colletotrichum gloeosporioides; experiment: Antifungal activity against Colletotrichum gloeosporioides assessed as size of growth inhibitory zone at concentration of 2 mM in volume of 6 ul of acetone measured after 4 days by TLC based direct bioautography assay; assay type: functional; method in brief: as §1
[4] = tested on: Colletotrichum gloeosporioides; experiment: Antifungal activity against Colletotrichum gloeosporioides assessed as size of growth inhibitory zone at concentration of 2 mM in volume of 2 ul of acetone measured after 4 days by TLC based direct bioautography assay; assay type: functional; method in brief: as §1
Colletotrichum fragariae [5] = experiment: Antifungal activity against Colletotrichum fragariae assessed as size of growth inhibitory zone at concentration of 2 mM in volume of 12 ul of acetone measured after 4 days by TLC based direct bioautography assay; assay type: functional; method in brief: as §1
Colletotrichum fragariae [6] = experiment: Antifungal activity against Colletotrichum fragariae assessed as size of growth inhibitory zone at concentration of 2 mM in volume of 10 ul of acetone measured after 4 days by TLC based direct bioautography assay; assay type: functional; method in brief: as §1
Colletotrichum acutatum [7] = experiment: Antifungal activity against Colletotrichum acutatum assessed as size of growth inhibitory zone at concentration of 2 mM in volume of 4 ul of acetone measured after 4 days by TLC based direct bioautography assay; assay type: functional; method in brief: as §1
Colletotrichum fragariae [8] = experiment: Antifungal activity against Colletotrichum fragariae assessed as size of growth inhibitory zone at concentration of 2 mM in volume of 8 ul of acetone measured after 4 days by TLC based direct bioautography assay; assay type: functional; method in brief: as §1
Colletotrichum fragariae [9] = experiment: Antifungal activity against Colletotrichum fragariae assessed as size of growth inhibitory zone at concentration of 2 mM in volume of 6 ul of acetone measured after 4 days by TLC based direct bioautography assay; assay type: functional; method in brief: as §1
Colletotrichum fragariae [10] = experiment: Antifungal activity against Colletotrichum fragariae assessed as size of growth inhibitory zone at concentration of 2 mM in volume of 2 ul of acetone measured after 4 days by TLC based direct bioautography assay; assay type: functional; method in brief: as §1
Colletotrichum acutatum [11] = experiment: Antifungal activity against Colletotrichum acutatum assessed as size of growth inhibitory zone at concentration of 2 mM in volume of 12 ul of acetone measured after 4 days by TLC based direct bioautography assay; assay type: functional; method in brief: as §1
Colletotrichum acutatum [12] = experiment: Antifungal activity against Colletotrichum acutatum assessed as size of growth inhibitory zone at concentration of 2 mM in volume of 10 ul of acetone measured after 4 days by TLC based direct bioautography assay; assay type: functional; method in brief: as §1
Colletotrichum acutatum [13] = experiment: Antifungal activity against Colletotrichum acutatum assessed as size of growth inhibitory zone at concentration of 2 mM in volume of 8 ul of acetone measured after 4 days by TLC based direct bioautography assay; assay type: functional; method in brief: as §1
Colletotrichum acutatum [14] = experiment: Antifungal activity against Colletotrichum acutatum assessed as size of growth inhibitory zone at concentration of 2 mM in volume of 6 ul of acetone measured after 4 days by TLC based direct bioautography assay; assay type: functional; method in brief: as §1
Colletotrichum acutatum [15] = experiment: Antifungal activity against Colletotrichum acutatum assessed as size of growth inhibitory zone at concentration of 2 mM in volume of 2 ul of acetone measured after 4 days by TLC based direct bioautography assay; assay type: functional; method in brief: as §1
[16] = tested on: Colletotrichum gloeosporioides; experiment: Antifungal activity against Colletotrichum gloeosporioides assessed as size of growth inhibitory zone at concentration of 2 mM in volume of 4 ul of acetone measured after 4 days by TLC based direct bioautography assay; assay type: functional; method in brief: as §1
Colletotrichum fragariae [17] = experiment: Antifungal activity against Colletotrichum fragariae assessed as size of growth inhibitory zone at concentration of 2 mM in volume of 4 ul of acetone measured after 4 days by TLC based direct bioautography assay; assay type: functional; method in brief: as §1
Fusarium oxysporum = experiment: Antifungal activity against Fusarium oxysporum assessed as growth inhibition at 0.3 to 30 uM after 72 hr by 96-well microdilution broth assay; assay type: functional, organism-based
Method in brief: (§2)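 96-well microdilution broth dose–response. Final treatment concentrations were 0.3, 3.0 and 30.0 µM, alongside an azoxystrobin fungicide standard. Plates were lidded and incubated in a growth chamber, and growth was read as absorbance at 620 nm. Each concentration was run in duplicate, with three independent experiments. Results are reported as mean growth inhibition with standard errors for each fungus and dose.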

Phomopsis obscurans = experiment: Antifungal activity against Phomopsis obscurans assessed as growth inhibition at 0.3 to 30 uM after 72 hr by 96-well microdilution broth assay; assay type: functional, organism-based; details: Paraphomopsis obscurans; method in brief: as §2
[18] = tested on: Colletotrichum gloeosporioides; experiment: Antifungal activity against Colletotrichum gloeosporioides assessed as growth inhibition at 0.3 to 30 uM after 72 hr by 96-well microdilution broth assay; assay type: functional, organism-based; method in brief: as §2
Colletotrichum fragariae [19] = experiment: Antifungal activity against Colletotrichum fragariae assessed as growth inhibition at 0.3 to 30 uM after 72 hr by 96-well microdilution broth assay; assay type: functional, organism-based; method in brief: as §2
Colletotrichum acutatum [20] = experiment: Antifungal activity against Colletotrichum acutatum assessed as growth inhibition at 0.3 to 30 uM after 72 hr by 96-well microdilution broth assay; assay type: functional, organism-based; method in brief: as §2
Botrytis cinerea [21] = experiment: Antifungal activity against Botryotinia fuckeliana assessed as growth inhibition at 3.0 uM after 72 hr by 96-well microdilution broth assay; assay type: functional; details: read-out: GI; method in brief: as §2
Botrytis cinerea [22] = experiment: Antifungal activity against Botryotinia fuckeliana assessed as growth inhibition at 0.3 uM after 72 hr by 96-well microdilution broth assay; assay type: functional; details: read-out: GI; method in brief: as §2
[23] = tested on: Colletotrichum gloeosporioides; experiment: Antifungal activity against Colletotrichum gloeosporioides assessed as size of growth inhibitory zone at concentration of 2 mM in volume of 12 ul of acetone measured after 4 days by TLC based direct bioautography assay; assay type: functional; method in brief: as §1
[24] = tested on: Colletotrichum gloeosporioides; experiment: Antifungal activity against Colletotrichum gloeosporioides assessed as diffuse inhibitory zone at concentration of 2 mM in volume of 2 ul of EtOH measured after 4 days by TLC based direct bioautography assay; assay type: functional, organism-based
Method in brief: (§3)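 Direct TLC bioautography on silica plates against Colletotrichum species. Technical-grade fungicide standards (without formulation) were spotted at 2 µL of 2 mM in 95% ethanol. Inhibitory zone size was read 4 days after treatment. Diffuse zones were taken to mark suppressive activity. Values are means and standard deviations of zone size, with means separated by ANOVA and Fisher's protected LSD (P = 0.05).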

Colletotrichum fragariae [25] = experiment: Antifungal activity against Colletotrichum fragariae assessed as size of growth inhibitory zone at concentration of 2 mM in volume of 2 ul of EtOH measured after 4 days by TLC based direct bioautography assay; assay type: functional; method in brief: as §3
Colletotrichum acutatum [26] = experiment: Antifungal activity against Colletotrichum acutatum assessed as diffuse inhibitory zone at concentration of 2 mM in volume of 2 ul of EtOH measured after 4 days by TLC based direct bioautography assay; assay type: functional, organism-based; method in brief: as §3
[27] = tested on: Colletotrichum gloeosporioides; experiment: Antifungal activity against Colletotrichum gloeosporioides assessed as size of growth inhibitory zone at concentration of 2 mM in volume of 2 ul of EtOH measured after 4 days by TLC based direct bioautography assay; assay type: functional; method in brief: as §3
Colletotrichum acutatum [28] = experiment: Antifungal activity against Colletotrichum acutatum assessed as size of growth inhibitory zone at concentration of 2 mM in volume of 2 ul of EtOH measured after 4 days by TLC based direct bioautography assay; assay type: functional; method in brief: as §3
Botrytis cinerea [29] = experiment: Antifungal activity against Botryotinia fuckeliana assessed as growth inhibition at 30 uM by 96-well microdilution broth assay; assay type: functional; details: read-out: GI; method in brief: as §2

`CC(C)=CCC[C@](C)(O)[C@@H]1CC=C(C)CC1` (relative stereo) [LEVOMENOL] was tested, and the Activity [1] was 9 mm, the Activity [2] was 8 mm and the Activity [3] was 7.5 mm. For the same molecule, the Activity [4] was 5 mm, the Activity (Colletotrichum fragariae [5]) was 11.5 mm and the Activity (Colletotrichum fragariae [6]) was 9.5 mm. The Activity (Colletotrichum acutatum [7]) was 8 mm, the Activity (Colletotrichum fragariae [8]) was 8 mm and the Activity (Colletotrichum fragariae [9]) was 7 mm. For the same molecule, the Activity (Colletotrichum fragariae [10]) was 5 mm, the Activity (Colletotrichum acutatum [11]) was 11 mm and the Activity (Colletotrichum acutatum [12]) was 9.5 mm. It also gave an Activity (Colletotrichum acutatum [13]) of 7.5 mm, an Activity (Colletotrichum acutatum [14]) of 7.5 mm and an Activity (Colletotrichum acutatum [15]) of 5.5 mm. For the same molecule, the Activity [16] was 5.5 mm, the Activity (Colletotrichum fragariae [17]) was 6.5 mm and the “growth inhibition (GI)” value (Fusarium oxysporum) was “inactive”. For the same molecule, the “growth inhibition (GI)” value (Phomopsis obscurans) was “inactive”, the “growth inhibition (GI)” value [18] was “inactive” and the “growth inhibition (GI)” value (Colletotrichum fragariae [19]) was “inactive”. The “growth inhibition (GI)” value (Colletotrichum acutatum [20]) was “inactive”, the inhibition of growth at 3 µM (Botrytis cinerea [21]) was 47.3% and the inhibition of growth at 0.3 µM (Botrytis cinerea [22]) was 46.5%. For the same molecule, the Activity [23] was 11.5 mm.
In the case of `CO/C=C(/C(=O)OC)c1ccccc1Oc1cc(Oc2ccccc2C#N)ncn1` [AZOXYSTROBIN], the inhibition [24] was “Active”, the Activity (Colletotrichum fragariae [25]) was 23 mm and the inhibition (Colletotrichum acutatum [26]) was “Active”.
In the case of `CCCCNC(=O)n1c(NC(=O)OC)nc2ccccc21` [BENOMYL], the inhibition [24] was “Active”, the Activity (Colletotrichum fragariae [25]) was 21.3 mm and the inhibition (Colletotrichum acutatum [26]) was “Active”.
`C=C1CCC[C@]2(C)CC[C@@H](C(C)(C)O)C[C@@H]12` [BETA-EUDESMOL] gave an Activity (Colletotrichum acutatum [7]) of 0 mm, an Activity [16] of 0 mm and an Activity (Colletotrichum fragariae [17]) of 0 mm.
With `C=C1C=CC(C(C)C)CC1` (stereo not drawn) [BETA-PHELLANDRENE] the Activity (Colletotrichum acutatum [7]) was 0 mm, the Activity [16] was 0 mm and the Activity (Colletotrichum fragariae [17]) was 0 mm.
Work on `C=C1CCC2CC1C2(C)C` (stereo not drawn) [BETA-PINENE] yielded an Activity (Colletotrichum acutatum [7]) of 0 mm, an Activity [16] of 0 mm and an Activity (Colletotrichum fragariae [17]) of 0 mm.
In the case of `O=C1C2CC=CCC2C(=O)N1SC(Cl)(Cl)Cl` (stereo not given) [CAPTAN], the Activity [27] was 18.9 mm, the Activity (Colletotrichum fragariae [25]) was 15 mm and the Activity (Colletotrichum acutatum [28]) was 11.5 mm.
`Cc1ccc(C(C)C)cc1O` [CARVACROL] was tested, and the inhibition of growth at 30 µM (Botrytis cinerea [29]) was 36.9%.
`Cc1cc(C2CC2)nc(Nc2ccccc2)n1` [CYPRODINIL] was tested, and the inhibition [24] was “Active”, the Activity (Colletotrichum fragariae [25]) was 23 mm and the inhibition (Colletotrichum acutatum [26]) was “Active”.
`CCCCCCCCCCCCCCCC(=O)O` [PALMITIC ACID] gave an Activity (Colletotrichum acutatum [7]) of 0 mm, an Activity [16] of 0 mm and an Activity (Colletotrichum fragariae [17]) of 0 mm.
